Consider five compounds from ChEMBL document CHEMBL1124569, “5-HT1A-receptor antagonism: N-alkyl derivatives of (R)-(-)-8,11-dimethoxynoraporphine” (J Med Chem, 1989).

Active and inactive are the calls of the source. The rule behind the calls is not given here.

Experiment [1] deals with Felis catus. Briefly: Minimum effective dose administered intravenously for decrease in arterial pressure in cat heart. In kind it is functional. To be noted: Artery, iv, read-out: MED. The procedure, abridged: (§1)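 Cats anesthetized with pentobarbital sodium (30 mg/kg ip), intubated and ventilated, with bilateral vagotomy and atropine sulfate 200 μg/kg. Compound given iv via femoral vein, doses up to 1 mg/kg. Femoral arterial pressure and heart rate were recorded continuously. The right postganglionic cardioaccelerator nerve was stimulated at 2 Hz, 5 ms, 20 V.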

Experiment [2] has as its system Felis catus. The experiment is described as follows: Minimum effective dose administered intravenously for decrease in heart rate in cat. In kind it is functional. As to conditions: iv, read-out: MED. In a few lines: as §1
Experiment [3] deals with T1, 5-hydroxytryptamine receptor 1A (Rattus norvegicus, UniProt P19327).
T1 sequence (P19327 whole entry): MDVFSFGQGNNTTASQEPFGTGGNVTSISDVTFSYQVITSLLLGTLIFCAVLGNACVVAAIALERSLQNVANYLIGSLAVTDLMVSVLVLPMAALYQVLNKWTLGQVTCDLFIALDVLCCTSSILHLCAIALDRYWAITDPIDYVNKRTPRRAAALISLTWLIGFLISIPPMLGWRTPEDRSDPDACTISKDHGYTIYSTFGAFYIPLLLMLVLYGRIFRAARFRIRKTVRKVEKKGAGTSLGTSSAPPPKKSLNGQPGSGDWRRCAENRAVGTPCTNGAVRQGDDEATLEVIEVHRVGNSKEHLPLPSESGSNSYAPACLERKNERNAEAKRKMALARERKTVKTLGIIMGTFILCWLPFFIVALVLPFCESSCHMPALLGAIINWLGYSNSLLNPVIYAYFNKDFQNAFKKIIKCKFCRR
The experiment is described as follows: Binding affinity of compound against 5-hydroxytryptamine 1A receptor binding site using radioligand [3H]8-OH-DPAT.

Another experiment addresses D(2) dopamine receptor (Rattus norvegicus, UniProt P61169). Briefly: Binding affinity of compound against Dopamine receptor D2 binding site using radioligand [3H]spiperone.
For experiment [4], the species on record is Rattus norvegicus. Briefly: Ability of compound to induce behavioral changes in rat; Not active. In kind it is functional, organism-based. The procedure, abridged:
(§2)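 Rats dosed subcutaneously and observed for locomotor activity and serotonin syndrome signs (flat body posture, forepaw extension and padding, abducted hindlimbs, forebody tremor). Antagonism was tested by giving the compound 15 min before subcutaneous 8-OH-DPAT.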

For experiment [5], the species on record is Rattus norvegicus. The experiment is described as follows: Ability of compound to induce behavioral changes in rat. In kind it is functional. To be noted: read-out: MED. In a few lines: as §2

D(2) dopamine receptor, sequence (P61169 whole entry): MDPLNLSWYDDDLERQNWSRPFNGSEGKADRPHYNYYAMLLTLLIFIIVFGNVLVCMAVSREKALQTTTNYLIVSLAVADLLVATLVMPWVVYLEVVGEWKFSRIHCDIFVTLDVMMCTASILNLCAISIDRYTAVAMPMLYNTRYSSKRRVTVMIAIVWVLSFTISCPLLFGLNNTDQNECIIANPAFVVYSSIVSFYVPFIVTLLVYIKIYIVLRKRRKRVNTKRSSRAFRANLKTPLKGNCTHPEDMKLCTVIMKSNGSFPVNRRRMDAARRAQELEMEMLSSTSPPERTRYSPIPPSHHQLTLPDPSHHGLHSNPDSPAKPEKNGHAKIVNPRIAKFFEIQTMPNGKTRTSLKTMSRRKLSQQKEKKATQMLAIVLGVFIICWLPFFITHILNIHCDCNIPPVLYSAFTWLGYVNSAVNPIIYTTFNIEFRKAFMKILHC

Take `CCCN1CCc2cccc3c2[C@H]1Cc1c(OC)ccc(OC)c1-3`: the minimal effective dose in the experiment with Felis catus [1] and in the experiment with Felis catus [2] was above 1 mg/kg each time. For the same compound, the Ki (as a rule, the equilibrium dissociation constant of an inhibitor or competing ligand from its target) was determined as 240 nM in experiment [3] and 770 nM at D(2) dopamine receptor. Further, the MED entry in the experiment listed under Rattus norvegicus [4] is “inactive”.
For the compound `CCCN(CCC)C1CCc2cccc(O)c2C1` (stereo not drawn) [8-OH-DPAT], the minimal effective dose in the experiment listed under Rattus norvegicus [5] was found to be 0.5 mg/kg; in the experiment with Felis catus [1], 0.01 mg/kg; in the experiment on Felis catus [2], 0.01 mg/kg. For the same compound, affinity on D(2) dopamine receptor was put at a Ki of 3500 nM.
As to `COc1ccc(OC)c2c1C[C@@H]1c3c(cccc3-2)CCN1C`, the values for the minimal effective dose in the experiment filed under Rattus norvegicus [5], in the experiment with Felis catus [1] and in the experiment on Felis catus [2] were 5 mg/kg, above 1 mg/kg and above 1 mg/kg, respectively. For the same compound, the Ki in experiment [3] was 8.6 nM; at D(2) dopamine receptor it was 210 nM.
Compound `O=C(CCCN1CCC2(CC1)C(=O)NCN2c1ccccc1)c1ccc(F)cc1` [SPIPERONE] registered a Ki in experiment [3] of 30 nM.
As to `CN1CCc2cccc3c2[C@H]1Cc1ccc(O)c(O)c1-3` [APOMORPHINE], the minimal effective dose worked out at 1 mg/kg in the experiment listed under Rattus norvegicus [5], 0.01 mg/kg in the experiment with Felis catus [1] and 0.01 mg/kg in the experiment on Felis catus [2].
